Screening data from PubChem BioAssay.
Rows were chosen to be rich in hits. Some 5.1% of all compounds tested hit in one or more screens of this group.
SF1 activator: activates the human nuclear receptor SF-1; activation, % at 10 µM; hit rate 1.9% among 65,000; Q13285; CHO-K1 Gal4-SF-1 LBD luciferase reporter; % increase over DMSO SF-1-specific signal;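 active means activation above the mean activation of all tested compounds plus 3 SD, cut at about 50% in these data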
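material = CHO-K1 cells with Gal4–hSF-1 LBD chimera plus Gal4-driven luciferase | compound = 10 µM single point, 1% DMSO | incubation = 20 h compound exposure at 37 °C after 1 h cell settling | measured by = SteadyLite luciferase luminescence | evaluation = percent activation relative to DMSO median and mock-transfected background | control set = DMSO negative control and −SF1 background wells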
BAP1 inh: blocks human BAP1 ubiquitin-AMC hydrolysis. Q92560. recombinant BAP1, Ub-AMC hydrolysis fluorescence kinetic; active compounds read low. calls only at 20 µM. hit rate 0.48% among 72,000. AID 436;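 active means activity remaining at or below 50% of control, provided the compound also passes the data quality filters; inactive means the rest, including low values that fail the filters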;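 further: 100% = DMSO wells rate and 0% = substrate alone blank rate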
Target sequence (Q92560 whole entry, looked up): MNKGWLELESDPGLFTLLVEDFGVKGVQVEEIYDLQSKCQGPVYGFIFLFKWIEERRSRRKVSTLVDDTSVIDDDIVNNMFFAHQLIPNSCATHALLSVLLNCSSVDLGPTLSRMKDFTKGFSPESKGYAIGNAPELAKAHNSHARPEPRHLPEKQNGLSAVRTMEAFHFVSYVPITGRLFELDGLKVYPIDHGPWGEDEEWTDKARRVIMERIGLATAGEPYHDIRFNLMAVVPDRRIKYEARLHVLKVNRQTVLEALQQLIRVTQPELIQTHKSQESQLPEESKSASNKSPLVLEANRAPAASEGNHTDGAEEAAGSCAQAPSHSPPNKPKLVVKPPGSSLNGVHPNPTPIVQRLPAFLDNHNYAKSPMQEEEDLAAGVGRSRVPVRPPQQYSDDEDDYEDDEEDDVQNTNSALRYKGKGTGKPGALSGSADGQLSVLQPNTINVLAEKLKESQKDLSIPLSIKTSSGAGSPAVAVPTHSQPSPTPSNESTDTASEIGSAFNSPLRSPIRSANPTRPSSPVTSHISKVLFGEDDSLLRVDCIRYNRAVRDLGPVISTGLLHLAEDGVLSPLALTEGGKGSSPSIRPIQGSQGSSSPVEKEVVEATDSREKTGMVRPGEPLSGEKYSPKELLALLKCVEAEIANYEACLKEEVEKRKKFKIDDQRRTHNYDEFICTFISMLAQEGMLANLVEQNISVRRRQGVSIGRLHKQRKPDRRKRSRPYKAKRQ
ERa coact inh: blocks coactivator binding to human estrogen receptor alpha | hit rate 1.7% among 86,000 | TR-FRET ER-alpha LBD / SRC-1 peptide, estradiol-bound | inhibition, % at 25.6 µM; in the data active means inhibition above about 50%;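 further: 0% = receptor plus peptide control and 100% = peptide only without receptor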
RORa activator: activates the human nuclear receptor RORA; activation, % at 10 µM; hit rate 1.5% among 65,000; CHO-K1 Gal4-RORA LBD luciferase reporter, luminescence; percent increase over mock-subtracted basal signal; P35398;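 active means activation above the mean of all tested compounds plus 3 SD, cut at about 49% in these data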;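 further: 0% = DMSO-treated RORA cells and 100% = added signal equal to DMSO minus mock-transfected cells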
ERb coact inh: ER-beta (human) coactivator binding inhibition. Q92731. TR-FRET ER-beta LBD / SRC1-Cy5 peptide binding; receptor agonist-loaded with 1 µM estradiol. inhibition, % at 25.6 µM. hit rate 1.3% among 86,000. AID 633;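 active means compounds whose percent inhibition of the receptor-coactivator binding signal exceeds about 50% in the single-dose screen, limit read from the data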;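 further: 0% = receptor plus peptide wells without compound and 100% = peptide-only wells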
ERa coact pot: enhances coactivator binding to human estrogen receptor alpha. hit rate 1.3% among 86,000. TR-FRET ERalpha-LBD/SRC-Cy5 coactivator binding, 2 h; 100 = basal binding, no effect. P03372. coactivator binding (% of control), % at 25.6 µM. AID 639; in the data active means activity above about 200%;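 further: binding measured in presence of low estradiol as agonist stimulus; 0% = peptide alone without receptor and 100% = receptor with peptide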
The depositor's hits bear a star; i = inactive; · = no result given; [ ] = another dose, or the depositor's remark.

SMILES	SF1 activator	BAP1 inh	ERa coact inh	RORa activator	ERb coact inh	ERa coact pot
CCOC(=O)c1c(NC(=O)CSc2nnc(-c3ccc(OC)cc3)o2)sc2c1CCC2	-14.2	·	35.4	-3.5	14.6	115.9
CCC(=O)Oc1ccc(C/C(=N\O)c2ccc(O)cc2O)o1	8.5	i	69.6*[fluorescence artefact?]	-30.7	78.1*[fluorescence artefact?]	12.6
CCOC(=O)Cn1c(C)nc2c(C(=O)OCC)sc(C)c2c1=O	12.2	i	·	-10.9	·	·
O=C(CSc1nc2scc(-c3ccco3)c2c(=O)n1-c1ccccc1)NCC1CCCO1 (configuration not stated)	-10.2	i	62.1*	-4.5	54.8*	142.9
c1ccc(-n2ncc3c(NCCN4CCOCC4)ncnc32)cc1	37.9	i	10.4	46.3	2.1	97.9
CCC(C(=O)NCc1ccco1)n1nc(-c2ccc(OC)cc2)ccc1=O (configuration not stated)	-23.7	i	42.2	11.7	37.3	227.2*[fluorescence artefact?]
Cc1ccc(OCC(=O)c2cc(C)c(O)cc2O)cc1	·	i	·	·	·	·
CC(=O)Nc1ccc(OCC(O)Cn2cnc3ccccc32)cc1 (configuration not stated)	·	·	-5.4	·	-6.7	636.3*[fluorescence artefact?]
S=c1[nH]nc(-c2cc(-c3ccco3)[nH]n2)n1-c1ccccc1Cl	·	·	33.1	·	50.4*	43.3
Nc1nc(-c2ccc3c(c2)OCCO3)cs1	64.1*	i	-5.4	50.3*	-2.3	123.0
Fc1ccc2nc3[nH]c4ccccc4c3nc2c1	89.5*	i	6.7	38.6	13.6	161.6
c1ccc(NC2=Nc3ccccc3CS2)cc1	24.1	i	0.0	89.4*	-0.2	117.7
FC(F)(F)c1cnc(Nc2ccc(N3CCOCC3)cc2)c(Cl)c1	-3.5	i	63.1*[fluorescence artefact?]	-6.3	86.2*[fluorescence artefact?]	60.6
CC(=O)c1c(-c2ccccc2)nc2nonc2c1N	·	i	·	·	·	·
Cc1cc(C)c2nc(SCC(=O)N3CC(=O)Nc4ccccc43)c(C#N)cc2c1	·	·	27.9	·	32.8	461.1*[fluorescence artefact?]
O=C(Nc1ncc(S(=O)(=O)c2ccc([N+](=O)[O-])cc2)s1)c1ccc(S(=O)(=O)N2CCCCC2)cc1	·	i	·	·	·	·
Cc1[nH]c2ccc(-c3nnc(SCC(=O)c4ccc(F)cc4)o3)cc2c1C	-13.9	i	64.5*[fluorescence artefact?]	-9.2	54.9*[fluorescence artefact?]	126.0
CCCCCn1c2ccccc2c2nc3ccccc3nc21	·	i	·	·	·	·
CCOc1ccc(/C=C\C(C)=N\O)cc1	6.4	i	-38.8	72.3*	-39.9	127.3
CN(CC(=O)NCc1ccc(Cl)cc1)S(=O)(=O)c1cccc2nsnc12	-16.1	i	1.8	-2.3	2.8	104.6
Cn1c(=O)c2cc(S(=O)(=O)Nc3ccc4c(c3)OCO4)ccc2n(C)c1=O	2.1	i	1.9	-15.7	12.7	105.7
COc1ccc(C2CC(C(F)(F)F)n3ncc(C(=O)NC(C)C)c3N2)cc1OC (configuration not stated)	·	i	·	·	·	·
Cc1ccc(NS(=O)(=O)c2cc(C(=O)Nc3ccc(C(=O)O)cc3)ccc2C)cc1	·	i	·	·	·	·
Cc1ccc(C(=O)Nc2ccc(O)c(C(=O)O)c2)o1	5.6	i	24.8	-10.1	43.6	60.7
CCn1ccc(C(=O)Nc2ccc(Cl)cn2)n1	77.8*	i	-0.5	58.8*	3.8	116.1
SMILES	SF1 activator	BAP1 inh	ERa coact inh	RORa activator	ERb coact inh	ERa coact pot
Cc1ccsc1C(=O)OCC(=O)NCC1CCCO1 (configuration not stated)	4.5	i	-5.2	22.1	-8.5	94.2
CC1CCCCN1C(=O)C1CC(c2ccc(F)cc2)=NO1 (configuration not stated)	62.6*	i	-9.2	49.3*	-9.1	117.1
Nc1ccc(Cl)c(NC(=O)c2cccs2)c1	1.8	i	7.2	-3.3	-5.0	99.7
COC(=O)c1sc(-c2ccccc2)cc1NC(=O)c1ccc(S(=O)(=O)N2CC(C)OC(C)C2)cc1 (configuration not stated)	·	i	·	·	·	·
O=C(C1CC(c2ccc(F)cc2)=NO1)N1CCCCC1 (configuration not stated)	54.6*	i	·	18.2	·	·
C#CCn1c(=NC(=O)c2ccc(Br)s2)sc2cccc(OC)c21	·	·	57.0*[fluorescence artefact?]	·	43.4	333.4*[fluorescence artefact?]
COc1ccc2[nH]c(=O)c(-c3noc(-c4ccccc4)n3)cc2c1	13.9	·	69.1*[fluorescence artefact?]	41.5	61.0*[fluorescence artefact?]	188.0
